pIC50: −log10 of the molar value. In brackets after ≈: the same amount, converted by molar mass. Activity calls are given as the source filed them. The rule behind the calls is not given here.
Assays:
[1] = Intrinsic clearance in rat liver microsomes at 1 uM after 30 mins by LC-MS HRMS analysis; type: ADME; conditions: read-out: CLH
[2] = Intrinsic clearance in human liver microsomes at 1 uM after 30 mins by LC-MS HRMS analysis; type: ADME; conditions: read-out: CLH
[3] = Clearance in Sprague-Dawley rat at 2 mg/kg, iv; type: ADME, organism-based; conditions: in vivo
Method in brief: (§1)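 Male Sprague Dawley rats, 3 animals per dosing route, mean values. iv dose 2 mg/kg as a solution in DMSO; po dose 5 mg/kg in 1% Tween 80, 2% HPMC, 97% water/methanesulfonic acid pH 2.2.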

[4] = Mean residence time in Sprague-Dawley rat at 2 mg/kg, iv; type: ADME, organism-based; conditions: in vivo; method in brief: as §1
[5] = AUC (0 to infinity) in Sprague-Dawley rat at 5 mg/kg, po; type: ADME, organism-based; set-up: dose 5 mg/kg, route oral, time infinity; conditions: in vivo; method in brief: as §1
[6] = Oral bioavailability in Sprague-Dawley rat at 5 mg/kg; type: ADME, organism-based; conditions: in vivo; method in brief: as §1
[7] = target: Voltage-gated inwardly rectifying potassium channel KCNH2 (Homo sapiens, UniProt Q12809); assay: Inhibition of radiolabeled dofetilide binding to human ERG expressed in HEK293 cells
[8] = Clearance in Sprague-Dawley rat at 2 mg/kg, iv relative to liver blood flow; type: ADME, organism-based; conditions: in vivo; method in brief: as §1
[9] = Aqueous solubility in 0.01N HCl after 48 to 72 hrs by HPLC analysis; type: physicochemical
Method in brief: (§2)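 Aqueous solubility determined in 0.01N HCl, PBS (pH 7.4) and FaSIF (pH 6.8).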

[10] = Aqueous solubility in pH 6.8 FsSIF after 48 to 72 hrs by HPLC analysis; type: physicochemical; method in brief: as §2
[11] = target: Mitogen-activated protein kinase 15 (Homo sapiens) (UniProt Q8TD08); assay: Competitive binding affinity to partial length wild type human ERK8 expressed in bacterial expression system at 10 uM by kinomescan method relative to control
Method in brief: (§3)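 DiscoveRX scanMAX kinase panel of protein and lipid kinases and common mutants; competitive binding of compound at 10 µM expressed as percentage of control (POC).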

[12] = system: Receptor-type tyrosine-protein kinase FLT3 (Homo sapiens), P36888 [D835Y]; assay: Competitive binding affinity to partial length […] human FLT3 D835Y expressed in bacterial expression system at 10 uM by kinomescan method relative to control
Method in brief: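 Single-concentration (10 µM) screen in the scanMAX competition-binding panel of protein and lipid kinases and their common mutants. Binding is expressed as percentage of control (POC).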

[13] = target: Glycogen synthase kinase-3 beta (Homo sapiens) (UniProt P49841); assay: Competitive binding affinity to full length wild type human GSK3B expressed in mammalian expression system at 10 uM by kinomescan method relative to control; method in brief: as §3
[14] = target: Homeodomain-interacting protein kinase 1 (Homo sapiens) (UniProt Q86Z02); assay: Competitive binding affinity to partial length wild type human HIPK1 expressed in mammalian expression system at 10 uM by kinomescan method relative to control; method in brief: as §3
[15] = target: Homeodomain-interacting protein kinase 2 (Homo sapiens) (UniProt Q9H2X6); assay: Competitive binding affinity to partial length wild type human HIPK2 expressed in mammalian expression system at 10 uM by kinomescan method relative to control; method in brief: as §3
[16] = target: Homeodomain-interacting protein kinase 3 (Homo sapiens) (UniProt Q9H422); assay: Competitive binding affinity to partial length wild type human HIPK3 expressed in mammalian expression system at 10 uM by kinomescan method relative to control; method in brief: as §3
[17] = target: Mitogen-activated protein kinase 13 (Homo sapiens) (UniProt O15264); assay: Competitive binding affinity to full length wild type human p38delta expressed in bacterial expression system at 10 uM by kinomescan method relative to control; method in brief: as §3
[18] = target: Serine/threonine-protein kinase TAO1 (Homo sapiens) (UniProt Q7L7X3); assay: Competitive binding affinity to partial length wild type human TAOK1 expressed in mammalian expression system at 10 uM by kinomescan method relative to control; method in brief: as §3
[19] = target: Serine/threonine-protein kinase TAO2 (Homo sapiens) (UniProt Q9UL54); assay: Competitive binding affinity to partial length wild type human TAOK2 expressed in mammalian expression system at 10 uM by kinomescan method relative to control; method in brief: as §3
[20] = target: Serine/threonine-protein kinase TAO3 (Homo sapiens) (UniProt Q9H2K8); assay: Competitive binding affinity to partial length wild type human TAOK3 expressed in mammalian expression system at 10 uM by kinomescan method relative to control; method in brief: as §3
[21] = Antiproliferative activity against human MOLP8 cells after 72 hrs by CellTiter-Glo assay; type: functional, cell-based; conditions: MOLP-8, 72 h
[22] = Antiproliferative activity against human KMS11 cells after 72 hrs by CellTiter-Glo assay; type: functional, cell-based; conditions: KMS-11, 72 h
[23] = Antiproliferative activity against human KMS12PE cells after 72 hrs by CellTiter-Glo assay; type: functional, cell-based; conditions: KMS-12-PE
[24] = Antiproliferative activity against human KARPAS620 cells after 72 hrs by CellTiter-Glo assay; type: functional, cell-based; conditions: Karpas-620, 72 h
[25] = Antiproliferative activity against human KMS-12-BM cells after 72 hrs by CellTiter-Glo assay; type: functional, cell-based
[26] = Antiproliferative activity against human SKMM-2 cells after 72 hrs by CellTiter-Glo assay; type: functional, cell-based; conditions: SK-MM-2, 72 h
[27] = Antiproliferative activity against human MOLP2 cells after 72 hrs by CellTiter-Glo assay; type: functional, cell-based; conditions: MOLP-2, 72 h
[28] = Antiproliferative activity against human NCI-H929 cells after 72 hrs by CellTiter-Glo assay; type: functional, cell-based; conditions: NCI-H929, 72 h
[29] = Antiproliferative activity against human JJN-3 cells after 72 hrs by CellTiter-Glo assay; type: functional, cell-based; conditions: JJN-3, 72 h
[30] = Antiproliferative activity against human KMS26 cells after 72 hrs by CellTiter-Glo assay; type: functional, cell-based; conditions: KMS-26, 72 h
[31] = Antiproliferative activity against human MM1R cells after 72 hrs by CellTiter-Glo assay; type: functional, cell-based; conditions: MM.1R
[32] = Antiproliferative activity against human KMM1 cells after 72 hrs by CellTiter-Glo assay; type: functional, cell-based; conditions: KMM-1, 72 h
[33] = Inhibition of Pim signaling in human KMS-12-BM cells assessed as upregulation of Pim1 expression at […] after 4 to 72 hrs by Western blot method; type: cell-based
[34] = Inhibition of Pim signaling in human KMS-12-BM cells assessed as upregulation of Pim2 expression at […] after 4 to 72 hrs by Western blot method; type: cell-based
[35] = Inhibition of Pim signaling in human KMS-12-BM cells assessed as upregulation of Pim3 expression at […] after 4 to 72 hrs by Western blot method; type: cell-based
[36] = Effect on total BAD levels in human KMS-12-BM cells at […] after 4 to 72 hrs by Western blot method; type: ADME, cell-based
KMS-12-BM [37] = assay: Induction of apoptosis in human KMS-12-BM cells assessed as increase in cleaved caspase 3 levels at […] after 4 to 72 hrs by Western blot method; type: functional, cell-based
KMS-12-BM [38] = assay: Induction of apoptosis in human KMS-12-BM cells assessed as increase in cleaved caspase 6 levels at […] after 4 to 72 hrs by Western blot method; type: functional, cell-based

Chain of Homeodomain-interacting protein kinase 3 (Homo sapiens) (Q9H422 whole entry, looked up): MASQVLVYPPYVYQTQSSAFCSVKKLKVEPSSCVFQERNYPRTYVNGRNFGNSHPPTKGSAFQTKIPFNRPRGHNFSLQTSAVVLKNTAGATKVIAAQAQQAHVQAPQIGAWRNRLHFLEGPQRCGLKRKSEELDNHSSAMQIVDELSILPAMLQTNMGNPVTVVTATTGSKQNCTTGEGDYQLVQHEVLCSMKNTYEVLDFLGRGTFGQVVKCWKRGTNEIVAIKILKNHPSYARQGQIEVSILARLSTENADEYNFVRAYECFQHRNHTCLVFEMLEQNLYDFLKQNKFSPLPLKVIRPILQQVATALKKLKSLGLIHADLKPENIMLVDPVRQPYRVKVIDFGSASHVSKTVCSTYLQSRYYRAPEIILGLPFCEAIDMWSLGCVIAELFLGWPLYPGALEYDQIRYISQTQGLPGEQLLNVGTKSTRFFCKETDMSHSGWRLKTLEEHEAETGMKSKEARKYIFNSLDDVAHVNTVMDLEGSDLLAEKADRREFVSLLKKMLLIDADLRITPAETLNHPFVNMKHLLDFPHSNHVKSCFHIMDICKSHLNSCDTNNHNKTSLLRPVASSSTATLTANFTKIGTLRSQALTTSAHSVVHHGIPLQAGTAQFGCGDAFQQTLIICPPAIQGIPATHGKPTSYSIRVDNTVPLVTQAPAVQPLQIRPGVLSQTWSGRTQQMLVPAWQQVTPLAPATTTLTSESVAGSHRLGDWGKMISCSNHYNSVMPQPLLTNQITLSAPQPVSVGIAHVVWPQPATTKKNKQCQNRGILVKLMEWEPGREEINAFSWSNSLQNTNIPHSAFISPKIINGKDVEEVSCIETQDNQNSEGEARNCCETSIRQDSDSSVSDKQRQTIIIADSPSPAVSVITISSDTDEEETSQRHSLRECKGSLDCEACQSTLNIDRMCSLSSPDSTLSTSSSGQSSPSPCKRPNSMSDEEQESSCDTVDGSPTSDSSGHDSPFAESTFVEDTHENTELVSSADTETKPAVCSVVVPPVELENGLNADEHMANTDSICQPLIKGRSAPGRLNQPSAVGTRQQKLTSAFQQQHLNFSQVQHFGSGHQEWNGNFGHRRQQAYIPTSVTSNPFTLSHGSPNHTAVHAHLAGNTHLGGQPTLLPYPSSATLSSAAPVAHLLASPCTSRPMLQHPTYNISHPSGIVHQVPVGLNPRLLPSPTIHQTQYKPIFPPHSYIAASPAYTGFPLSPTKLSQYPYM
Chain of Mitogen-activated protein kinase 15 (Homo sapiens) (Q8TD08 whole entry): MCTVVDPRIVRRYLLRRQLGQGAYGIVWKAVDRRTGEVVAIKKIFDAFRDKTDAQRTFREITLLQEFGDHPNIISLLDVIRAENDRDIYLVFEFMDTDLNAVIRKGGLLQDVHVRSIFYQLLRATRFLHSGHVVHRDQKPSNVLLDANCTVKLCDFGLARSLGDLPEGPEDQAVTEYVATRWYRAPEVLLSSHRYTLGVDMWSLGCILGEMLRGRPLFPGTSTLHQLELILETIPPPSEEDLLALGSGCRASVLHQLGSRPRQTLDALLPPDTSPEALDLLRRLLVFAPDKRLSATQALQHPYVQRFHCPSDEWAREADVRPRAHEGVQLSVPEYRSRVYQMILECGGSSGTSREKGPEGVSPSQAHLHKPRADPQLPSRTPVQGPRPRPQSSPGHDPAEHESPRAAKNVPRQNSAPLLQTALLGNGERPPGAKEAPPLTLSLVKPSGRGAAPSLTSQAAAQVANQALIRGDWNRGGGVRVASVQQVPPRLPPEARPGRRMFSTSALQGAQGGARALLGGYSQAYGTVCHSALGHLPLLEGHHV
Chain of Serine/threonine-protein kinase TAO2 (Homo sapiens) (Q9UL54 whole entry): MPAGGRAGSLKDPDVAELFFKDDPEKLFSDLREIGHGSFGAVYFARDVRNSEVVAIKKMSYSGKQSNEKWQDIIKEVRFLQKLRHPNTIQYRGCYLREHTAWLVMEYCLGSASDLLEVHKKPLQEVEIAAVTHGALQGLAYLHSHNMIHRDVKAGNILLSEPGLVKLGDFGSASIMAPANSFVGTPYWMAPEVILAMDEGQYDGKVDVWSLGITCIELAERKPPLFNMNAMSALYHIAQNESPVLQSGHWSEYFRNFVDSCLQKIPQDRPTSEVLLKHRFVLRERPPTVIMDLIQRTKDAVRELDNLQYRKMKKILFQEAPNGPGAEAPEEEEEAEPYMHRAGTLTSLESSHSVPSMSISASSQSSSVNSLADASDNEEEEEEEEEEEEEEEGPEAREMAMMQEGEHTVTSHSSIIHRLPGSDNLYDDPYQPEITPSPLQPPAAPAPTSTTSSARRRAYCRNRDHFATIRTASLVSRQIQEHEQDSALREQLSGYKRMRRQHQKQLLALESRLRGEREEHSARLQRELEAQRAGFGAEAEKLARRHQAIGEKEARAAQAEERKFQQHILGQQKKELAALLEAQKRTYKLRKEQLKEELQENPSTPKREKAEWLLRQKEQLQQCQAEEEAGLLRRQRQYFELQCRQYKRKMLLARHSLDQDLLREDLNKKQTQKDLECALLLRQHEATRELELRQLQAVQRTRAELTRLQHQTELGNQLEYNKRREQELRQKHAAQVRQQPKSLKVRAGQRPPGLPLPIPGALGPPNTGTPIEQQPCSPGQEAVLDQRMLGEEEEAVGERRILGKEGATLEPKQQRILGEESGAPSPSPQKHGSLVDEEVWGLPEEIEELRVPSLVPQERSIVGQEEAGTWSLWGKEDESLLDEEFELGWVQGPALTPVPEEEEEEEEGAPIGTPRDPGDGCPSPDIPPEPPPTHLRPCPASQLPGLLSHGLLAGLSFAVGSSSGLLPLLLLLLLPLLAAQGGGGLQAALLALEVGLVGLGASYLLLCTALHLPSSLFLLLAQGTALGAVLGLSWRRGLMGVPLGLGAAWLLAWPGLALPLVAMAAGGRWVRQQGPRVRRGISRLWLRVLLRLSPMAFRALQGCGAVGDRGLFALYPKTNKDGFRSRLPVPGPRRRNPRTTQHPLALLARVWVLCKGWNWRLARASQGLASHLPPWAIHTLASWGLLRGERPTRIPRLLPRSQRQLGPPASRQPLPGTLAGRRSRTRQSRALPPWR
Chain of Glycogen synthase kinase-3 beta (Homo sapiens) (P49841 whole entry, looked up): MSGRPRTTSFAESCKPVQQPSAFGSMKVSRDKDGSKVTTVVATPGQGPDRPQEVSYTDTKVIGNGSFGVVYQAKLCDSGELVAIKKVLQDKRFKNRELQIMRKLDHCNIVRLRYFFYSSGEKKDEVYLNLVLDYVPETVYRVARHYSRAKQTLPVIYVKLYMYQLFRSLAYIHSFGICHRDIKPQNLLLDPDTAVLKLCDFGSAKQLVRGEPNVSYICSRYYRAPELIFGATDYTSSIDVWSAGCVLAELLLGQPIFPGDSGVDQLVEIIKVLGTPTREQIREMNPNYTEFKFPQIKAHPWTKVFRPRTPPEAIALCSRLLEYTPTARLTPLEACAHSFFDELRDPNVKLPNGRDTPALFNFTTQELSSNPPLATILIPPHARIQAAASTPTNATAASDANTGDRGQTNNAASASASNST
Chain of Serine/threonine-protein kinase TAO1 (Homo sapiens) (Q7L7X3 whole entry): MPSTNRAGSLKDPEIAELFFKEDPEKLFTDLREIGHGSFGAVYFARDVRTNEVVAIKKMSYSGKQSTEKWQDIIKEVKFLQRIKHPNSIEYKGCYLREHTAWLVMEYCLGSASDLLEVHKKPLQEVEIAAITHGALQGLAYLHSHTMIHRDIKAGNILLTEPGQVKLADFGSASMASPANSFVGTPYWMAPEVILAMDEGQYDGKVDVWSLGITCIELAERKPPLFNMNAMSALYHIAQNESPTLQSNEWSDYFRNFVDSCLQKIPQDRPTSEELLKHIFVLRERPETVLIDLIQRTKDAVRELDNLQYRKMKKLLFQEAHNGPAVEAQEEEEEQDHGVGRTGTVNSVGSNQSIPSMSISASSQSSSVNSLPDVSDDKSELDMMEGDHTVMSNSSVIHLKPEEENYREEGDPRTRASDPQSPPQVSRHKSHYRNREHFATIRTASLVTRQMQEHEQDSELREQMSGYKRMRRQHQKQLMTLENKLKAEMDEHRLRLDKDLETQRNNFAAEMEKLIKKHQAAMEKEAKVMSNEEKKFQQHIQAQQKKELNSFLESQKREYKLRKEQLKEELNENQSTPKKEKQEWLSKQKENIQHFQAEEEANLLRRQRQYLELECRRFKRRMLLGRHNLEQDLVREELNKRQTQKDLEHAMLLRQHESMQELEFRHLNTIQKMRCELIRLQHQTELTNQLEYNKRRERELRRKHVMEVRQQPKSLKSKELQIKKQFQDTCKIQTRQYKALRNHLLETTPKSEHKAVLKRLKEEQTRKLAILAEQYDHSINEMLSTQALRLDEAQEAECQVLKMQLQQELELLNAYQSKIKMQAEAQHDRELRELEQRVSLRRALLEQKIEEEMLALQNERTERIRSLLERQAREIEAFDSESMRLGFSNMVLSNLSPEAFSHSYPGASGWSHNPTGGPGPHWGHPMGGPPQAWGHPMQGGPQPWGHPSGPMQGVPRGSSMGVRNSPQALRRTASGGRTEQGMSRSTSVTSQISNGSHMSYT
Chain of Mitogen-activated protein kinase 13 (Homo sapiens) (O15264 whole entry): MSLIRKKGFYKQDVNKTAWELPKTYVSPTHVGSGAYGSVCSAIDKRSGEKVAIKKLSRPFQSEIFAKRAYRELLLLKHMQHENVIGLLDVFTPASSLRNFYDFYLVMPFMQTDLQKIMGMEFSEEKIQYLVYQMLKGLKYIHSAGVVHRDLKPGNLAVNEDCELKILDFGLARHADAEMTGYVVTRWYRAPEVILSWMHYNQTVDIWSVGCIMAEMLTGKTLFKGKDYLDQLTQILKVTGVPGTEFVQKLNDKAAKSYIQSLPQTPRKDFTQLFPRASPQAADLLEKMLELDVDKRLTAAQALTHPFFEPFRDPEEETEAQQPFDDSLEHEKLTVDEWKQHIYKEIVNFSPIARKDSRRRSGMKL

In the case of C[C@@H]1C[C@H](N)CN(c2ccncc2Nc2ncc3ccc(-c4c(F)cccc4F)nn23)C1, the microsomal CLint at 1 µM [1] was greater than 399 µL/min/mg, the microsomal CLint at 1 µM [2] was 69 µL/min/mg and the CL [3] was 23.3 mL/min/kg. For the same compound, the MRT [4] was 4.3 h, the AUC [5] was 3.5 µM·h and the F [6] was 17%. It also gave a pIC50 [7] of 6.00, a CL [8] of 40% and a solubility [9] of 200 µg/mL (≈ 459 µM). For the same compound, the solubility [10] was 150 µg/mL (≈ 344 µM), the Activity [11] was 0.65% and the Activity [12] was 6.1%. It also gave an Activity [13] of 2.3%, an Activity [14] of 7% and an Activity [15] of 1.8%. For the same compound, the Activity [16] was 1.2%, the Activity [17] was 8.4% and the Activity [18] was 0.6%. For the same compound, the Activity [19] was 7.8%, the Activity [20] was 0.4% and the pIC50 [21] was 7.24. It also gave a pIC50 [22] of 7.00, a pIC50 [23] of 6.89 and a pIC50 [24] of 6.79. The pIC50 [25] was 6.67, the pIC50 [26] was 6.64 and the pIC50 [27] was 6.48. For the same compound, the pIC50 [28] was 6.47, the pIC50 [29] was 6.43 and the pIC50 [30] was 6.41. The pIC50 [31] was 6.34, the pIC50 [32] was 5.67 and the Activity [33] was “Active”. For the same compound, the Activity [34] was “Active”, the Activity [35] was “Active” and the Activity [36] was “Non-Toxic”. The Activity (KMS-12-BM [37]) was “Active” and the Activity (KMS-12-BM [38]) was “Active”.

— ChEMBL document CHEMBL3864151, “Discovery of imidazopyridazines as potent Pim-1/2 kinase inhibitors” (Bioorg Med Chem Lett, 2016)
